The record followed here is ChEMBL document CHEMBL2057095, “Discovery and SAR of orally efficacious tetrahydropyridopyridazinone PARP inhibitors for the treatment of cancer” (Bioorg Med Chem, 2012).

The test system of data set [1] is Mus musculus. In words: (§1) AUC (0 to 8 hrs) in mouse at 10 mg/kg, po. The format is ADME, organism-based, Plasma. More on the design: time < 8 hr, dose 10 mg/kg, route oral. The following applies: in vivo, 8 h. An outline of the steps: (§2)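 Standard mouse PK: oral dose of 10 mg/kg and intravenous dose of 3 mg/kg; plasma concentrations determined up to 8 h.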
A short description of data set [2]: Cmax in mouse at 10 mg/kg, po. Type of data set: ADME, organism-based. More on the design: dose 10 mg/kg, route oral. The following applies: in vivo. An outline of the steps: as §2
A short description of data set [3]: Half life in mouse at 3 mg/kg, iv. Type of data set: ADME, organism-based. More on the design: dose 3 mg/kg, route intravenous. The following applies: in vivo. A digest of the protocol:
as §2

Data set [4] concerns Mus musculus. Put plainly: (§3) Oral bioavailability in mouse at 10 mg/kg. The format is ADME, organism-based. The following applies: in vivo. A digest of the protocol: as §2
Data set [5] in a line: Volume of distribution at steady state in mouse at 10 mg/kg, po and 3 mg/kg, iv. Type of data set: ADME, organism-based. The following applies: in vivo, read-out: Vdss. A digest of the protocol:
as §2

The test system of data set [6] is Mus musculus. Put plainly: (§4) Clearance in mouse at 10 mg/kg, po and 3 mg/kg, iv. The format is ADME, organism-based. The following applies: in vivo. A digest of the protocol: as §2
Data set [7] is described as follows: AUC (0 to 3 hrs) in mouse at 10 mg/kg, po. The following applies: plasma. More on the design: time < 3 hr, dose 10 mg/kg, route oral. Type of data set: ADME, organism-based. A digest of the protocol:
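Screening mouse PK: single oral dose of 10 mg/kg; plasma concentrations determined up to 3 h.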

In data set [8] the test system is Mus musculus. In words: Toxicity in C57BL/6 mouse bearing B16F10 tumor assessed as body weight loss at 50 mg/kg/day, po administered QD from day 5 to day 10 post-tumor implantation relative to vehicle-treated control. Type of data set: organism-based. More on the design: route oral. The following applies: in vivo. A digest of the protocol:
(§5)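 Syngeneic B16F10 melanoma: 6 × 10⁴ cells in 50% matrigel injected s.c. into the flank of female C57BL/6 mice, 6–8 weeks old, 20 g. PARP inhibitor given orally on days 5–10 at 10, 30 or 60 mg/kg/day, bid. TMZ given orally at 50 mg/kg/day, qd, days 5–10. Tumor growth and body weight followed to day 21.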

The test system of data set [9] is Mus musculus. Put plainly: Antitumor activity against B16F10 tumor xenografted in C57BL/6 mouse assessed as tumor growth inhibition at 50 mg/kg/day, po administered QD from day 5 to day 10 post-tumor implantation. More on the design: route oral. The format is organism-based. The following applies: C57BL/6, B16-F10, po, read-out: GI. An outline of the steps: as §5

Data set [10] concerns Mus musculus. In words: Toxicity in C57BL/6 mouse bearing B16F10 tumor assessed as body weight loss at 50 mg/kg/day, po administered QD from day 5 to day 9 post-tumor implantation relative to vehicle-treated control. Type of data set: organism-based. More on the design: route oral. The following applies: in vivo. A digest of the protocol:
(§6)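 Syngeneic B16F10 model: 6 × 10⁴ cells with 50% matrigel implanted s.c. into the flank of female C57BL/6 mice (6–8 weeks, 20 g). […] TMZ given orally at 50 mg/kg/day once daily over the same days. Tumor growth and body weight monitored.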

A short description of data set [11]: as §1. Type of data set: ADME, organism-based, Plasma. More on the design: time < 8 hr, dose 10 mg/kg, route oral. The following applies: plasma. A digest of the protocol:
as §2

Data set [12] can be described thus: as §3. Type of data set: ADME, organism-based. The following applies: in vivo. A digest of the protocol: as §2
The nature of data set [13]: as §4. The format is ADME, organism-based. The following applies: in vivo. An outline of the steps:
as §2

For data set [14], the system named is Mus musculus. In words: Toxicity in C57BL/6 mouse bearing B16F10 tumor assessed as mortality at 10 to 30 mg/kg/day, po administered BID from day 5 to day 10 post-tumor implantation co-administered with temozolomide. Type of data set: organism-based. More on the design: route oral. The following applies: in vivo.
Data set [15] deals with Mus musculus. In words: Toxicity in C57BL/6 mouse bearing B16F10 tumor assessed as body weight loss at 60 mg/kg/day, po administered BID from day 5 to day 10 post-tumor implantation co-administered with temozolomide relative to vehicle-treated control. The following applies: in vivo.
Data set [16] concerns B16-F10. Put plainly: Potentiation of temozolomide-induced antitumor activity against mouse B16F10 cells xenografted in po dosed C57BL/6 mouse assessed as tumor growth inhibition administered BID from day 5 to day 10 post-tumor implantation. Type of data set: functional, organism-based. A digest of the protocol: as §5
The test system of data set [17] is Mus musculus. Put plainly: Toxicity in C57BL/6 mouse bearing B16F10 tumor assessed as body weight loss at 30 mg/kg/day, po administered BID from day 5 to day 10 post-tumor implantation co-administered with temozolomide relative to vehicle-treated control. Type of data set: organism-based. The following applies: in vivo. More on the design: route oral. A digest of the protocol:
as §5

In data set [18] the test system is Mus musculus. Put plainly: Toxicity in C57BL/6 mouse bearing B16F10 tumor assessed as body weight loss at 5 mg/kg/day, po administered BID from day 5 to day 9 post-tumor implantation co-administered with temozolomide relative to vehicle-treated control. Type of data set: organism-based. More on the design: route oral. The following applies: in vivo. An outline of the steps: as §6

Data set [19] deals with B16-F10. In words: Potentiation of TMZ antitumor activity against mouse B16F10 cells xenografted in po dosed C57BL/6 mouse assessed as increase in tumor growth inhibition administered BID from day 5 to day 9 post-tumor implantation. The format is functional, organism-based. A digest of the protocol:
as §6

Data set [20] deals with Mus musculus. Put plainly: (§7) Toxicity in C57BL/6 mouse bearing B16F10 tumor assessed as body weight loss at […], po administered BID from day 5 to day 9 post-tumor implantation co-administered with temozolomide relative to vehicle-treated control. The following applies: in vivo. More on the design: route oral. The format is organism-based.
Data set [21] has as its system Mus musculus. The description is as §7. The following applies: in vivo. The format is organism-based. More on the design: route oral. This is another data set of the same source.

In the data set on Mus musculus [1], `O=C(c1cc(Cc2n[nH]c(=O)c3c2CCCC3)ccc1F)N1CCN(c2ncccn2)CC1` had an AUC of 2380 ng·h/mL. Besides, the concentration in data set [2] peaked (Cmax) at 1030 ng/mL. Also, the half-life in data set [3] is 21.6 min. In the data set on Mus musculus [4], this compound showed an F of 48%. In addition, the Vd in data set [5] was 2.33 L/kg. The same compound displayed a CL with Mus musculus [6] of 75.8 mL/min/kg.
In the case of `O=C1CCCC(=O)N1c1cc(Cc2n[nH]c(=O)c3c2NCCC3)ccc1F`, the AUC(0-t) at 3 h in data set [7] worked out at 70 ng·h/mL.
As for `Cn1nnc2c(C(N)=O)ncn2c1=O` [TEMOZOLOMIDE], the results for the Activity in the data set with Mus musculus [8] and in the data set on Mus musculus [10] were 1% and 2%, respectively. Further, the inhibition at 50 mg/kg in the data set with Mus musculus [9] came out at 30%.
With `O=C(c1cc(Cc2n[nH]c(=O)c3c2CCCC3)ccc1F)N1CCN(c2ccccn2)CC1`, in the data set with Mus musculus [1], the AUC stood at 2700 ng·h/mL. In data set [2], this compound gave a Cmax of 1090 ng/mL. Also, the half-life in data set [3] was 66 min. In the data set with Mus musculus [4], this compound gave an F of 74%. The Vd in [5] worked out at 9.48 L/kg. The compound further displayed a CL with Mus musculus [6] of 98.7 mL/min/kg.
`O=C(c1cc(Cc2n[nH]c(=O)c3c2NCCC3)ccc1F)N1CCN(C(=O)C(F)(F)F)CC1` had an AUC(0-t) at 3 h in [7] of 70 ng·h/mL.
For `O=C(c1cc(Cc2n[nH]c(=O)c3c2NCCC3)ccc1F)N1CCN(c2ncccn2)CC1`, the AUC(0-t) at 8 h in data set [11] is 9060 ng·h/mL. Also, the maximum concentration (Cmax) in [2] was 5600 ng/mL. Further, the AUC(0-t) at 3 h in [7] turned out to be 2900 ng·h/mL. The compound further gave a half-life in data set [3] of 232 min. In [12], this compound gave a bioavailability of 36%. The Vd in data set [5] was found to be 4.99 L/kg. The clearance in data set [13] is 14.8 mL/min/kg.
`O=C1CCCN1c1cc(Cc2n[nH]c(=O)c3c2CCCC3)ccc1F`: the AUC in the data set with Mus musculus [1] is 330 ng·h/mL. This compound also had a Cmax in [2] of 140 ng/mL. Besides, in [3], the half-life is 16.8 min. This compound showed a F with Mus musculus [4] of 13%. Besides, in data set [5], the Vd was 4.78 L/kg. This compound had a CL with Mus musculus [6] of 195.3 mL/min/kg.
`O=C1CCCN1c1cc(Cc2n[nH]c(=O)c3c2NCCC3)ccc1F`: the Activity entry in the data set with Mus musculus [14] is “Non-toxic”; in the data set on Mus musculus [15] it was 12%; in the data set with B16-F10 [16] it was “Dose-dependent effect”; with Mus musculus [17], 3%. The AUC with Mus musculus [1] turned out to be 3110 ng·h/mL. In [2], the peak level (Cmax) was 1500 ng/mL. The same compound showed a half-life in data set [3] of 29.4 min. Moreover, the F with Mus musculus [4] was determined as 106%. In [5], the Vd amounted to 5.25 L/kg. The same compound yielded a CL in the data set on Mus musculus [6] of 124 mL/min/kg.
On to `O=C(c1cc(Cc2n[nH]c(=O)c3c2NCCC3)ccc1F)N1CCN(c2ccccn2)CC1`, for which the exposure AUC(0-t) at 8 h in data set [11] stood at 5950 ng·h/mL. This compound had a Cmax in data set [2] of 2010 ng/mL. The Activity was 21% in the data set on Mus musculus [18], “Dose-dependent effect” in the data set with B16-F10 [19], 3% in the data set on Mus musculus [20] and 3% in the data set with Mus musculus [21]. The same compound returned an AUC(0-t) at 3 h in data set [7] of 2900 ng·h/mL. Further, the half-life in [3] is 156 min. The compound also returned a bioavailability in data set [12] of 67%. Further, the Vd in [5] came out at 7.66 L/kg. Besides, the clearance in data set [13] was 34 mL/min/kg.
For the compound `O=C(c1cc(Cc2n[nH]c(=O)c3c2NCCC3)ccc1F)N1CCN(c2ccccc2)CC1`, in data set [7], the AUC(0-t) at 3 h is 2900 ng·h/mL.
The same measure, in the same setting: as for `CC(=O)N1CCN(C(=O)c2cc(Cc3n[nH]c(=O)c4c3NCCC4)ccc2F)CC1`, the figure is 70 ng·h/mL.
